Here are results for 18 molecules from ChEMBL document CHEMBL3392992, “Synthesis, antiproliferative activity, and in silico insights of new 3-benzoylamino-benzo[b]thiophene derivatives” (Eur J Med Chem, 2015).

The subject of data set [1] is HeLa. Put plainly: Toxicity against human HeLa cells assessed as effect on cell membrane integrity at 1 to 20 uM after 48 hrs by trypan blue dye exclusion method. Type of data set: cell-based.
Data set [2] relates to HeLa. The data set is described as follows: Antiproliferative activity against human HeLa cells assessed as reduction in cell proliferation after 48 hrs by MTT assay. Type of data set: functional. The essentials:
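HeLa cells grown with FBS, 2 mM L-glutamine, penicillin/streptomycin at 37 °C, 5% CO2, seeded at 1.0 × 10^4 cells/cm2 (approx.). After 24 h, medium switched to 5% FBS medium with compounds diluted from 20 mM DMSO stocks, 50 to 0.05 µM, final DMSO ≤0.25% (vehicle control). Incubated 48 h. MTT 0.5 mg/mL for 4 h at 37 °C, formazan dissolved in DMSO, OD 570 nm. GI50 by linear regression of percent growth vs control. Three experiments, each in quadruplicate.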
For orientation: Formazan colour is commonly taken as a measure of viable cells.

The test system of data set [3] is HeLa. The data set is described as follows: Induction of cell cycle arrest in human HeLa cells assessed as increase in accumulation at subG0/G1 phase after 24 to 48 hrs by propidium iodide staining based flow cytometry. Type of data set: functional. The note with it: TDE = time-dependent effect. In general terms: Flow cytometry measures light scatter and fluorescence of single cells or particles in a stream.

The term GI50 denotes the concentration at which growth is held to half of that of the control.

Structures are written as SMILES. A value given as a limit tells only on which side of the number the result lay.

As for `CCOC(=O)c1sc2ccc(N)cc2c1NC(=O)c1ccc(C)cc1`, the Activity result in data set [1] is on record as “Non-toxic”. Also, in data set [2], the GI50 turned out to be 24.4 µM.

On to `CCOC(=O)c1sc2ccc(N)cc2c1NC(=O)c1ccc(C(F)(F)F)cc1`, for which the Activity result in data set [1] was “Non-toxic”. Further, the GI50 in data set [2] was 6.68 µM.

Take `CCOC(=O)c1sc2ccc(NCc3nc[nH]c3C)cc2c1NC(=O)c1ccc(OC)cc1`: the Activity entry in data set [1] was “Non-toxic”. The GI50 in data set [2] was found to be 8.22 µM.

For the molecule `CCOC(=O)c1sc2ccc(NCc3c[nH]cn3)cc2c1NC(=O)c1ccc(C(F)(F)F)cc1`, the Activity entry in data set [1] is “Non-toxic”. In data set [2], the GI50 stood at 16.8 µM.

For the molecule `CCOC(=O)c1sc2ccc(N)cc2c1NC(=O)c1cc(OC)c(OC)c(OC)c1`, the Activity entry in data set [3] was “tde”; in data set [1] it was “Non-toxic”. Moreover, the GI50 in data set [2] is 4.66 µM.

`CCOC(=O)c1sc2ccc(NCc3c[nH]cn3)cc2c1NC(=O)c1ccccc1`: the Activity entry in data set [1] is on record as “Non-toxic”. Besides, the GI50 in data set [2] came to 17.9 µM.

For `CCOC(=O)c1sc2ccc(NCc3c[nH]cn3)cc2c1NC(=O)c1ccc(OC)cc1`, the Activity entry in data set [1] was “Non-toxic”. Also, the GI50 in data set [2] came out at 12.9 µM.

Consider `CCOC(=O)c1sc2ccc(N)cc2c1NC(=O)c1ccc(F)c(Cl)c1`, for which the Activity entry in data set [1] is reported as “Non-toxic”. Besides, the GI50 in data set [2] was 12.3 µM.

On to `CCOC(=O)c1sc2ccc(NCc3nc[nH]c3C)cc2c1NC(=O)c1cc(OC)c(OC)c(OC)c1`, for which the results for the Activity result in data set [3] and in data set [1] were “tde” and “Non-toxic”, respectively. In data set [2], the GI50 came out at 2.23 µM.

`CCOC(=O)c1sc2ccc(NCc3nc[nH]c3C)cc2c1NC(=O)c1ccc(C)cc1`: the Activity result in data set [1] is recorded as “Non-toxic”. Further, in data set [2], the GI50 was determined as 11.4 µM.

Take `CCOC(=O)c1sc2ccc(N)cc2c1NC(=O)c1ccccc1`: the Activity entry in data set [1] is “Non-toxic”. For the same molecule, the GI50 in data set [2] was over 50 µM.

Turning to `CCOC(=O)c1sc2ccc(NCc3c[nH]cn3)cc2c1NC(=O)c1ccc(F)c(Cl)c1`, in data set [1], the Activity result is “Non-toxic”. In addition, the GI50 in data set [2] was found to be 10.7 µM.

Take `CCOC(=O)c1sc2ccc(NCc3nc[nH]c3C)cc2c1NC(=O)c1ccc(C(F)(F)F)cc1`: the Activity result in data set [1] is “Non-toxic”. Further, the GI50 in data set [2] was 12.8 µM.

In the case of `CCOC(=O)c1sc2ccc(NCc3c[nH]cn3)cc2c1NC(=O)c1ccc(C)cc1`, in data set [1], the Activity result is recorded as “Non-toxic”. Moreover, the GI50 in data set [2] turned out to be 11.7 µM.

Take `CCOC(=O)c1sc2ccc(N)cc2c1NC(=O)c1ccc(OC)cc1`: in data set [1], the Activity result was “Non-toxic”. Also, in data set [2], the GI50 is over 50 µM.

For the molecule `CCOC(=O)c1sc2ccc(NCc3nc[nH]c3C)cc2c1NC(=O)c1ccc(F)c(Cl)c1`, the Activity result in data set [3] was “tde”; in data set [1] it was “Non-toxic”. Further, the GI50 in data set [2] was 2.91 µM.

In the case of `CCOC(=O)c1sc2ccc(NCc3nc[nH]c3C)cc2c1NC(=O)c1ccccc1`, in data set [1], the Activity result was “Non-toxic”. For the same molecule, the GI50 in data set [2] was determined as 23.3 µM.

Consider `CCOC(=O)c1sc2ccc(NCc3c[nH]cn3)cc2c1NC(=O)c1cc(OC)c(OC)c(OC)c1`, for which, in data set [1], the Activity entry is listed as “Non-toxic”. Also, the GI50 in data set [2] was 6.79 µM.
